Measured values reported in PubChem BioAssay.
Calls of active or inactive are those of the source.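 The calls were made as follows, unless noted: active = current rise at least 3 SD above the untreated control mean in each of two repeat wells; inactive = the rest.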

Assays:
[1] = thallium flux activation in parental CHO cells, counter-screen for KCNQ1 potentiator project (AID 493006;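 active = duplicate-averaged activation above buffer control mean plus 5 SD of those controls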); settings: parental CHO-K1 cells, FluxOR thallium flux, at 10 µM; stronger effect = higher value
In short: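 Test system: parental CHO-K1 cells, FluxOR dye-loaded / Probe or stimulus: potassium plus thallium depolarizing stimulus, 5x stock 12.5 mM K2SO4, Tl2SO4 / Timing: overnight 37 °C plating, 90 min dye, 20 min dark compound / Measured by: kinetic thallium-flux fluorescence / Read-out: max-minus-min fluorescence over baseline, percent of buffer-to-R-L3 span / Benchmarks: buffer and R-L3 controls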

[2] = target: Potassium voltage-gated channel subfamily KQT member 1 (Homo sapiens) (UniProt P51787); assay: KCNQ1 potassium channel potentiators, confirmation, FluxOR thallium flux, CHO cells, duplicates (AID 493007;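 active = potentiation averaged over duplicate wells exceeding buffer-only control mean by more than 3 SD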;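 as to potentiation: 0% = buffer-only wells and 100% = R-L3 activator control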); settings: KCNQ1 cell line, FluxOR thallium flux fluorescence, at 10 µM; stronger effect = higher value, % of reference activator effect, buffer zero
Potassium voltage-gated channel subfamily KQT member 1 (Homo sapiens), sequence (P51787 whole entry, looked up): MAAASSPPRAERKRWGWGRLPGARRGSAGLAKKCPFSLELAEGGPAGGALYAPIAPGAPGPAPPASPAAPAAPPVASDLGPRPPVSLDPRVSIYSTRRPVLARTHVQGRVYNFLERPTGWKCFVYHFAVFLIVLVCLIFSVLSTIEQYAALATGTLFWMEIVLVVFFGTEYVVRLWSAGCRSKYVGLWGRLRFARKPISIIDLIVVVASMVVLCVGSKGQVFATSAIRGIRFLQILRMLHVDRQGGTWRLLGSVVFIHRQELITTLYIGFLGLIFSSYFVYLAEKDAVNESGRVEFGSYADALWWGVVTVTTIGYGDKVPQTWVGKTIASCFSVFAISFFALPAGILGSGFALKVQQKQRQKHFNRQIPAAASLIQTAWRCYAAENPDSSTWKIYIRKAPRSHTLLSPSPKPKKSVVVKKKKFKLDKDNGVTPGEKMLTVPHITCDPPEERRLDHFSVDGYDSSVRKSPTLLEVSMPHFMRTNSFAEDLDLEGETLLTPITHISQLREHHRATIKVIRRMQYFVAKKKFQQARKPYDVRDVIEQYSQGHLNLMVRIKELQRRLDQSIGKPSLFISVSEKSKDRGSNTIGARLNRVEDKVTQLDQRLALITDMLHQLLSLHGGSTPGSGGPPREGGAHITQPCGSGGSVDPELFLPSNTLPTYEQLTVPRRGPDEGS
In short: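 Assay system: CHO cells carrying KCNQ1 | Controls: Buffer and R-L3 controls | Schedule: FluxOR dye loading 90 min, compound exposure 20 min, room temperature | Read-out: Baseline-normalized fluorescence change, percent of buffer-to-R-L3 range | Replicates: Each compound tested in duplicate | Technique: Kinetic thallium influx fluorescence with FluxOR dye, 10 s baseline, 110 s post-stimulus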

[3] = target: Potassium voltage-gated channel subfamily KQT member 2 (Rattus norvegicus) (UniProt O88943); assay: rat KCNQ2 channel potentiation, selectivity assay for KCNQ1 potentiator project, KCNQ2-CHO-K1 cells (AID 493009;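 active = mean duplicate potentiation above the buffer control mean plus 5 SD of buffer wells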;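 also: assay conditions were tuned for KCNQ1 rather than KCNQ2 modulators; signal is max minus min fluorescence divided by baseline after thallium stimulus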); settings: FluxOR thallium flux fluorescence, at 10 µM; stronger effect = higher value, scaled: buffer 0, activator control 100
Potassium voltage-gated channel subfamily KQT member 2 (Rattus norvegicus), sequence (O88943 whole entry, looked up): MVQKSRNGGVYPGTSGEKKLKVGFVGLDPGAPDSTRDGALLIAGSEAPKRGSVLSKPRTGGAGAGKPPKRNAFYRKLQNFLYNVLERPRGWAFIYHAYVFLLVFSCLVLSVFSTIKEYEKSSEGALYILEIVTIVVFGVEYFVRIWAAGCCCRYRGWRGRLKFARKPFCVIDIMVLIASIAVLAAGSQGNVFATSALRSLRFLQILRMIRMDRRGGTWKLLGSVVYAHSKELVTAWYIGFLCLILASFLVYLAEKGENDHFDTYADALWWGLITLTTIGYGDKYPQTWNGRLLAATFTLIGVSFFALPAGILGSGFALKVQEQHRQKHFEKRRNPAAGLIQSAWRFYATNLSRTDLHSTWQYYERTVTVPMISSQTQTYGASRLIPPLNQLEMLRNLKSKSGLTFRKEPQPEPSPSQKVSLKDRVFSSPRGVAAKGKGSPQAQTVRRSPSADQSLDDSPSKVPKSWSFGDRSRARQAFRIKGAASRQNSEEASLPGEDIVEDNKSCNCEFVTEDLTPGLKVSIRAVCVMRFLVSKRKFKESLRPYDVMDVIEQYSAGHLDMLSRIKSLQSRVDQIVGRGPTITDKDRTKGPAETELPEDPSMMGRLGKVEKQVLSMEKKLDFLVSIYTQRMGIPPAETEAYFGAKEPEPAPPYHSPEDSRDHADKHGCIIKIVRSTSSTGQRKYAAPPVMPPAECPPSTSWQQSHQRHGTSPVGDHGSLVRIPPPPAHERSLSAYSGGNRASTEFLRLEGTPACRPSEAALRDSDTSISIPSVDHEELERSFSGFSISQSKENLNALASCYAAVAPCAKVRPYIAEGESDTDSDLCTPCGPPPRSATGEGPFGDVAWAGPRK

[4] = target: Potassium voltage-gated channel subfamily KQT member 1 (Homo sapiens) (UniProt P51787); assay: KCNQ1 channel current potentiators, confirmation, orthogonal assay for KCNQ1 potentiator project, IonWorks patch clamp, KCNQ1-CHO cells (AID 493184); settings: automated patch clamp current, at 10 µM; stronger effect = higher value
In short: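 Material: KCNQ1-expressing CHO cells; doses: 10 µM final, single point; probe or stimulus: voltage step from -90 mV holding to +40 mV, 2,000 ms; signal: automated voltage clamp, amphotericin B perforated patch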

[5] = target: Potassium voltage-gated channel subfamily E member 1 (Homo sapiens) + Potassium voltage-gated channel subfamily KQT member 1 (Homo sapiens) (UniProt P15382+P51787); assay: KCNQ1/KCNE1 complex potentiators, confirmation, selectivity assay for KCNQ1 potentiator project, thallium flux, CHO-K1 KCNQ1/E1 cells (AID 493186;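 active = mean duplicate activation above the buffer control mean plus 5 SD of those controls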); settings: FluxOR thallium flux, at 10 µM; stronger effect = higher value
Potassium voltage-gated channel subfamily E member 1 (Homo sapiens) + Potassium voltage-gated channel subfamily KQT member 1 (Homo sapiens), sequence (P51787 whole entry, looked up): as the sequence (P51787 whole entry, looked up) above
In short: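 Test system: CHO-K1 cells with KCNQ1/E1. Times: 90-min dye loading then 20-min compound exposure, both at room temperature. Measured by: kinetic FluxOR thallium-flux fluorescence, 10 s baseline plus 110 s after stimulus. Repeats: duplicate wells per compound.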

Measured: potentiation

Cc1cc(C(=O)CCl)c(C)n1-c1cccc([N+](=O)[O-])c1
inactive: [1] | [2] | [3] | [4] | [5]

Cc1cccc(Cn2c(O)c(N=NC(=S)Nc3ccccc3F)c3ccccc32)c1
inactive: [1] | [4] | [5]
active: [2] 22.5% | [3] 148%

CC12CCC(C(=O)N(CSC(=S)N/N=C\c3ccccc3)C1=O)C2(C)C (stereo not given)
inactive: [1] | [3] | [4] | [5]
active: [2] 33.5%

NNc1nc2c(F)cc(F)cc2s1
inactive: [1] | [2] | [3] | [4] | [5]

CCCOC(=O)C1=C(C)NC2=C(C(=O)CCC2)C1c1ccc(N(C)C)cc1 (stereo not given)
inactive: [1] | [2] | [3] | [4] | [5]

CC1CC(=S)Nc2ccccc2N1C(=O)Nc1ccccc1 (stereo not given)
inactive: [1] | [2] | [3] | [4] | [5]

CCOC(=O)C1=C(CC)Nc2ccccc2N=C1NC(=O)CCNC(C)=O
inactive: [1] | [2] | [3] | [4] | [5]

CCOC(=O)Cn1c(C(=O)OCC)cc2sccc21
inactive: [1] | [3] | [4] | [5]
active: [2] 35.5%

CCc1cc(=O)oc2cc(OC(C)C(=O)NCC(O)c3ccccc3)c(Cl)cc12 (stereo not given)
inactive: [1] | [2] | [3] | [4] | [5]

Cc1ccc(C)c(N/C(N)=N/c2nc(C)cc(C)n2)c1
inactive: [1] | [2] | [3] | [4] | [5]

Cc1cccc2sc(N(CCCN(C)C)C(=O)c3ccc4ncsc4c3)nc12
inactive: [1] | [2] | [3] | [4] | [5]

C=CS(=O)(=O)c1sc(Cl)c(N2CCOCC2)c1[N+](=O)[O-]
active: [2] 19%
inactive: [1] | [3] | [4] | [5]

CCC(C)N(C(=O)COC(=O)c1cc([N+](=O)[O-])ccc1N1CCOCC1)C1CCS(=O)(=O)C1 (stereo not given)
inactive: [1] | [2] | [3] | [4] | [5]

Cc1ccc(C(=O)OCC(=O)NCCC2=CCCCC2)s1
inactive: [1] | [2] | [3] | [4] | [5]

CC1CCCCC1NC(=S)NC(=O)c1sc2ccccc2c1Cl (stereo not given)
active: [2] 54%
inactive: [1] | [3] | [4] | [5]

OCCNCc1cc(Br)ccc1OCc1ccccc1Cl
inactive: [1] | [2] | [3] | [4] | [5]

O=C(CSc1ccccn1)N1CCN(S(=O)(=O)c2ccc(Cl)cc2)CC1
inactive: [1] | [2] | [3] | [4] | [5]

C=CCNC(=S)NNC(=O)COc1c(Cl)cc(Cl)cc1Cl
inactive: [1] | [2] | [3] | [4] | [5]

S=c1nc[nH]c2c1sc1nc(N3CCOCC3)c3c(c12)CCCC3
active: [2] 105%
inactive: [1] | [3] | [4] | [5]

CCOC(=O)c1c(NC(=O)CN2CCN(C(=O)c3ccco3)CC2)sc2c1CCCC2
inactive: [1] | [3] | [4] | [5]
active: [2] 39.5%

CCOc1cc(CN2CCN(C(=O)CC(C)C)CC2)ccc1OC
inactive: [1] | [3] | [4] | [5]
active: [2] 23.5%

Cn1c(O)c(N=NC(=S)Nc2ccccc2F)c2cc(S(=O)(=O)N3CCOCC3)ccc21
inactive: [1] | [2] | [3] | [4] | [5]

C=CCNC(=S)Nc1sc2c(c1C(=O)OCC)CCN(C(=O)OCC)C2
inactive: [1] | [2] | [3] | [4] | [5]

COc1ccc(-n2ccnc(SCC(=O)NC3CCCC3)c2=O)cc1OC
inactive: [1] | [2] | [3] | [4] | [5]

Cc1ccc(-n2ncc3c(=O)n(CC(=O)N4CCN(c5ccccc5F)CC4)cnc32)cc1C
inactive: [1] | [2] | [3] | [4] | [5]

COC(=O)c1ccccc1NC(=S)NC(=O)c1ccc(C)cc1
inactive: [1] | [2] | [3] | [4] | [5]

CCCN(CCC)Cc1c(C(=O)N/N=C/C(C)=C\c2ccco2)nnn1-c1nonc1N
inactive: [1] | [2] | [3] | [4] | [5]

S=c1[nH]c(-c2cccs2)cn1-c1ccccc1
inactive: [1] | [4] | [5]
active: [2] 26% | [3] 151%

O=c1c2cc(Cl)ccc2[nH]c(=S)n1Cc1cccs1
inactive: [1] | [2] | [4] | [5]
active: [3] 142%
